The test system of test [1] is CT-DNA. Briefly: Viscosity measurements of CT-DNA. Particulars: 5.0 mM Tris–HCl buffer, pH 7.2; 1.0–6.0 mM. Put shortly: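 Sonicated CT-DNA held at constant concentration (5.0 mM) with added test compound, EtBr as reference. After 15 min equilibration, flow time measured in triplicate with a stopwatch. η = (t − t0)/t0, with t0 the flow time of buffer alone. Results plotted as (η/η0)^1/3 versus binding ratio.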

In test [2] the test system is CT-DNA. Briefly: Fluorescence EtBr exchange titration on CT-DNA. Format: binding. Particulars: for Stern–Volmer quenching constant K sv × 10^−3: Tris–HCl buffer pH 7.2, head: Ksv × 10^−3; for bimolecular quenching rate constant k q × 10^−13: τ0 = 23 ns, head: kq × 10^−13. The essentials:
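CT-DNA (10 μM) premixed with EtBr (10 μM) in 5.0 mM Tris–HCl/50 mM NaCl, pH 7.2, then held 4 h at 4 °C. Titrated with incremental aliquots of 5.0 mM test-compound stock in 50% DMSO. Excitation 500 nm; emission decrease recorded over 520–700 nm. Filter-effect corrections applied. DNA concentration set from A260 (ε ≈ 6600 M−1 cm−1).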

A further test deals with BSA (Bos taurus, UniProt P02769). In words: BSA tryptophan fluorescence quenching titration. Format: binding, Bovine. Particulars: for number of binding sites, n / binding constant K F × 10^−5: Scatchard equation; for binding constant K F × 10^−5: head: KF × 10^−5; for Stern–Volmer quenching constant K sv × 10^−5: Tris–HCl/50 mM NaCl pH 7.2, head: Ksv × 10^−5; for bimolecular quenching rate constant k q × 10^−10: head: kq × 10^−10. Put shortly:
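BSA stock (10.4 μM) made in 5.0 mM Tris–HCl/50 mM NaCl, pH 7.2, with concentration set from A278 (ε 4.4 × 10^4 M−1 cm−1). Equilibrated buffered BSA with test compound at 0–130 μM at room temperature. Excitation 278 nm; tryptophan emission read over 250–450 nm. Ksv taken from the slope of Io/I versus [Q].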

Test [3] concerns HepG2 cells. Briefly: MTT cytotoxicity assay on HepG2 cells. Particulars: 24 h incubation. Format: cell-based, human. The essentials: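 HepG2 grown in DMEM with 10% FBS and penicillin/streptomycin (100 μg mL−1 each) at 37 °C, 5% CO2. Seeded at 1 × 10^4 cells/mL, 24 h, then exposed to test compound at 10–50 μM (10 μM steps) for 24 h. MTT (5 mg mL−1 in PBS) added for 2–4 h; formazan dissolved in DMSO; read at 560 nm against 1% DMSO control. IC50 from nonlinear regression of % viability versus concentration.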
(In general: Tetrazolium assays rely on reduction of a dye to a coloured formazan, in cell work by metabolically active cells.)

Test [4] has as its system HepG2 cells. Particulars: cited from earlier work.

Structures are written as SMILES. Where two headings read alike, the source gives them in different places.

Chain of BSA (P02769 25-607): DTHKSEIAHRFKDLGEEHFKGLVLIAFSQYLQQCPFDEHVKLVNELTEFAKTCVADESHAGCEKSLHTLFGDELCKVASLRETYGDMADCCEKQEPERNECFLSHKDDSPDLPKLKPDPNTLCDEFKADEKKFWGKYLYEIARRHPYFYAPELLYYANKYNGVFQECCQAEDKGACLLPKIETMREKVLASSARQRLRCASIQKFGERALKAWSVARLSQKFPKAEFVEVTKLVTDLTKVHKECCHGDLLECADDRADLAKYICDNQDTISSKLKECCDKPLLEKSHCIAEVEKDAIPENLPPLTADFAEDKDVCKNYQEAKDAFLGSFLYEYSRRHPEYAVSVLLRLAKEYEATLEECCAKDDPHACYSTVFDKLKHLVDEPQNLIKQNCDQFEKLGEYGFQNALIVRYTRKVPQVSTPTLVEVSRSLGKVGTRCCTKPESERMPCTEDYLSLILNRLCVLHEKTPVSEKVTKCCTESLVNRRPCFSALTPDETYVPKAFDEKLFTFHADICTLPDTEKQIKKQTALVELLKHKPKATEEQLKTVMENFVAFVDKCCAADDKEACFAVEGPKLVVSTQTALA

With `CC[n+]1c(-c2ccccc2)c2cc(N)ccc2c2ccc(N)cc21.[Br-]` [EtBr, 3,8-diamino-5-ethyl-6-phenylphenanthridinium bromide], the “relative viscosity of CT-DNA solutions with increasing concentration” value in the test with CT-DNA [1] is “increased dramatically”.

What is called IC50 is the concentration needed to halve the response being measured. On to `[Cl][Pt][Cl].c1ccc(-c2nc3cc4ccccc4cc3nc2-c2ccccn2)nc1` [bbqPtCl2], for which, in the test on CT-DNA [2], the “Stern–Volmer quenching constant K sv × 10^−3” value came out at 5.49 ± 0.07 M^−1 and the “bimolecular quenching rate constant k q × 10^−13” value came out at 2.52 ± 0.22 M^−1 s^−1. Moreover, at BSA, the “number of binding sites, n” value is 1.01 ± 0.05; the “binding constant K F × 10^−5” value turned out to be 5.34 ± 0.10 M^−1; the “Stern–Volmer quenching constant K sv × 10^−5” value is on record as 4.78 ± 0.19 M^−1; the “bimolecular quenching rate constant k q × 10^−10” value is reported as 9.61 ± 0.5 M^−1 s^−1. In the test on HepG2 cells [3], the midpoint of inhibition, the IC50, lay at 17.4 ± 2 µM.

Consider `[Cl][Pt][Cl].c1ccc(-c2nc3ccccc3nc2-c2ccccn2)nc1` [bpqPtCl2], for which, in the test with CT-DNA [2], the “Stern–Volmer quenching constant K sv × 10^−3” value stood at 2.43 ± 0.02 M^−1 and the “bimolecular quenching rate constant k q × 10^−13” value stood at 1.06 ± 0.10 M^−1 s^−1. Moreover, on BSA, the “number of binding sites, n” value is on record as 0.98 ± 0.03; the “binding constant K F × 10^−5” value amounted to 1.93 ± 0.02 M^−1; the “Stern–Volmer quenching constant K sv × 10^−5” value is reported as 2.47 ± 0.03 M^−1; the “bimolecular quenching rate constant k q × 10^−10” value came out at 4.97 ± 0.2 M^−1 s^−1. The compound also came in with an IC50 in the test with HepG2 cells [3] of 15.7 ± 1.6 µM.

`N.N.[Cl][Pt][Cl]` [cisplatin]: the IC50 in the test with HepG2 cells [4] is 17.9 ± 2.1 µM.

For `Cc1cc2nc(-c3ccccn3)c(-c3ccccn3)nc2cc1C.[Cl][Pt][Cl]` [dmbpqPtCl2], in the test with CT-DNA [2], the “Stern–Volmer quenching constant K sv × 10^−3” value was determined as 3.26 ± 0.05 M^−1 and the “bimolecular quenching rate constant k q × 10^−13” value worked out at 1.47 ± 0.16 M^−1 s^−1. Further, at BSA, the “number of binding sites, n” value is listed as 0.98 ± 0.03; the “binding constant K F × 10^−5” value amounted to 2.97 ± 0.07 M^−1; the “Stern–Volmer quenching constant K sv × 10^−5” value came out at 3.47 ± 0.11 M^−1; the “bimolecular quenching rate constant k q × 10^−10” value came to 6.98 ± 0.3 M^−1 s^−1. In addition, in the test with HepG2 cells [3], 14.9 ± 1.4 µM corresponded to half-maximal inhibition (IC50).

These data come from paper PMC9072748 (RSC Advances, 2019).
